Source: ChEMBL document CHEMBL4376851 (J Med Chem, 2020)

Tests used:
[1] = species on record: Rattus norvegicus; test: Inhibition of rat kidney ALR1 at 100 uM using sodium D-glucuronate as substrate incubated for 1 min and measured up to 4 mins using H2O-dissolved compound by spectrophotometric analysis relative to control
Summary of the method: (§1)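 ALR1 purified from kidneys of male Wistar rats (8–9 weeks, 200–230 g); reduction of D-glucuronate monitored. Inhibitor dissolved in water. I (%) is inhibition at 100 μM inhibitor. Same enzyme batch throughout. Values are means of two measurements or mean ± SD of at least three.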

[2] = Antioxidant activity assessed as DPPH radical scavenging activity by measuring reduction in absorbance at 200 uM after 30 mins (reference value: 0.013 +/- 0.012); format: functional
Summary of the method: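 Stable DPPH radical, 50 μM in ethanol, incubated without (blank) or with test compound at 200 μM; absorbance decline at 518 nm read after the initial 30-min interval. Mean ± SD of at least three measurements.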

[3] = species on record: Rattus norvegicus; test: Selectivity index, ratio of IC50 for rat kidney ALR1 using sodium D-glucuronate as substrate incubated for 1 min and measured up to 4 mins using H2O-dissolved compound to IC50 for rat lens ALR2 using D,L-glyceraldehyde as substrate incubated for 1 min and measured up to 4 mins using H2O-dissolved compound
Summary of the method: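 Selectivity factor computed as IC50(ALR1, rat kidney, D-glucuronate) divided by IC50(ALR2, rat lens, D,L-glyceraldehyde), both measured with compounds in water.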

[4] = target: T1, Aldo-keto reductase family 1 member B1 (Rattus norvegicus, UniProt P07943); test: Inhibition of rat lens ALR2 using D,L-glyceraldehyde as substrate incubated for 1 min and measured up to 4 mins using H2O-dissolved compound by spectrophotometric analysis
Summary of the method: (§2)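 ALR2 purified from lenses of male Wistar rats (8–9 weeks, 200–230 g); in vitro reduction of D,L-glyceraldehyde (5.0 mM) monitored. Solvent was water or 1% DMSO. Same enzyme batch throughout. IC50 is the mean of two measurements or mean ± SD of at least three.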

[5] = Inhibition of rat kidney ALR1 using sodium D-glucuronate as substrate incubated for 1 min and measured up to 4 mins using H2O-dissolved compound by spectrophotometric analysis; summary of the method: as §1
[6] = target: T1, Aldo-keto reductase family 1 member B1; test: Inhibition of rat lens ALR2 using D,L-glyceraldehyde as substrate incubated for 1 min and measured up to 4 mins using 1% DMSO-dissolved compound by spectrophotometric analysis; summary of the method: as §2
[7] = species on record: Homo sapiens; test: Selectivity index, ratio of IC50 for human AKR1B10 to IC50 for human AKR1B1 expressed in Escherichia coli
Summary of the method: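 Ratio of IC50s against recombinant human AKR1B10 and AKR1B1, each measured without DMSO as inhibition of DL-glyceraldehyde reduction. AKR1B10 used 5 mM substrate, 0.12 mM nicotinamide adenine dinucleotide phosphate cofactor and 10 μg/mL protein. AKR1B1 used the rat-lens ALR2 assay conditions at 5 μg/mL protein. IC50s are mean ± SD of at least three measurements.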

[8] = target: T1, Aldo-keto reductase family 1 member B1; test: Inhibition of rat lens ALR2 using 4-hydroxynonenal as substrate incubated for 1 min and measured up to 4 mins by spectrophotometric analysis
Summary of the method: (§3)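 Rat lens ALR2 with methylglyoxal (0.5 mM), 4-hydroxynonenal (0.5 mM) or GS-HNE (1.0 mM). IC50 is mean ± SD of at least three measurements.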

[9] = target: Aldo-keto reductase family 1 member B1 (Rattus norvegicus) (UniProt P07943); test: Inhibition of ALR2 in rat lens assessed as reduction in sorbitol accumulation preincubated for 30 mins followed by D-glucose addition and measured after 3 hrs by resazurin based fluorescence analysis
Summary of the method: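 Isolated eye lenses from female Wistar rats (9–10 weeks, 210–250 g) incubated with 50 mM glucose, alongside glucose-free and glucose-only controls. Inhibitor at 1, 10, 50 and 100 μM; lens sorbitol measured. Mean ± SEM of at least five independent incubations.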

[10] = target: T1, Aldo-keto reductase family 1 member B1; test: Inhibition of rat lens ALR2 using 4-hydroxynonenal glutathione as substrate incubated for 1 min and measured up to 4 mins by spectrophotometric analysis; summary of the method: as §3
[11] = target: T1, Aldo-keto reductase family 1 member B1; test: Inhibition of rat lens ALR2 using methylglyoxal as substrate incubated for 1 min and measured up to 4 mins by spectrophotometric analysis; summary of the method: as §3
[12] = target: T2, Sorbitol dehydrogenase (Ovis aries) (UniProt P07846); test: Inhibition of sheep liver sorbitol dehydrogenase at 100 uM using sorbitol as substrate measured for 4 mins in presence of NAD+ by spectrophotometric analysis relative to control
T2 sequence (whole entry): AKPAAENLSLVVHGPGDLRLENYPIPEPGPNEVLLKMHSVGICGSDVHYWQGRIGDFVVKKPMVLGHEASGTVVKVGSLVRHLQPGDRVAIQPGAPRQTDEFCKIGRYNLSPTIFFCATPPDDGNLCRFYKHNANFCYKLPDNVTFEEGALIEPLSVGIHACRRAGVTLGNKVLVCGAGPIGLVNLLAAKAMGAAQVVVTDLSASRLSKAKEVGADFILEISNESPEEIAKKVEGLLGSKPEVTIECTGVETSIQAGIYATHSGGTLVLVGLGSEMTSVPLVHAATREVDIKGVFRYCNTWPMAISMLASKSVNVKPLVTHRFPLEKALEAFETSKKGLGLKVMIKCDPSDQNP

[13] = target: Aldo-keto reductase family 1 member B10 (Homo sapiens, UniProt O60218); test: Inhibition of human AKR1B10 using D,L-glyceraldehyde as substrate incubated for 1 min and measured up to 4 mins using by spectrophotometric analysis
Summary of the method: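 Human recombinant AKR1B10 at 10 μg/mL protein with 5 mM DL-glyceraldehyde substrate and 0.12 mM NADPH cofactor. Run without DMSO. IC50 is mean ± SD of at least three measurements.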

[14] = target: Aldo-keto reductase family 1 member B1 (Homo sapiens, UniProt P15121); test: Inhibition of human AKR1B1 expressed in Escherichia coli using D,L-glyceraldehyde as substrate incubated for 1 min and measured up to 4 mins using by spectrophotometric analysis

Sequence of Aldo-keto reductase family 1 member B10 (O60218 whole entry): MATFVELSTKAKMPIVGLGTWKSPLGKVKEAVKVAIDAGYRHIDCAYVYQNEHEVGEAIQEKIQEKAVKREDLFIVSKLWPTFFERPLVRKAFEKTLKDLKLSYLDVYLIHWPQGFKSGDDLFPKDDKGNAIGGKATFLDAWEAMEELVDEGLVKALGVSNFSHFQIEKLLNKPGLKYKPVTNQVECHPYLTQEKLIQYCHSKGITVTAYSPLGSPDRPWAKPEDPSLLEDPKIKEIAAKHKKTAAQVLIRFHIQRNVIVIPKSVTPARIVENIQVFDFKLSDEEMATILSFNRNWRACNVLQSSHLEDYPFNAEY

| inhibition [1] [%] | Ratio IC50 [3] | IC50 [4] [nM] | IC50 [5] [nM] | IC50 [6] [nM] | Ratio IC50 [7] | IC50 [8] [nM] | inhibition [9] | IC50 [10] [nM] | IC50 [11] [nM] | inhibition [12] [%] | IC50 [13] [nM] | IC50 [14] [nM] | SMILES | Reduction in absorbance at 518 nm (DPPH) [2] |
| --- | --- | --- | --- | --- | --- | --- | --- | --- | --- | --- | --- | --- | --- | --- |
| 13.4 | > 1180 | 85 | > 100000 | 118 |  |  |  |  |  |  |  |  | COCn1nc2c3ccccc3n(CC(=O)O)c2nc1=O | 0.042 |
|  |  |  |  |  |  |  |  |  |  |  |  |  | COc1ccc2[nH]cc(CCNC(C)=O)c2c1 | 0.022 |
| 24 | > 2380 | 42 | > 100000 | 51 | > 850 | 216 | Dose-dependent effect | 292 | 40 | 0.9 | 56200 | 66 | O=C(O)Cn1c2ccccc2c2n[nH]c(=O)nc21 | 0.057 |
|  |  |  | 35000 |  |  |  |  |  |  |  |  |  | O=C(O)Cn1c2ccccc2c2nnc(S)nc21 | 0.219 |
| 37.8 | > 230 | 434 | > 100000 | 787 |  |  |  |  |  |  |  |  | O=C(O)Cn1c2ccccc2c2nn(Cc3ccccc3)c(=O)nc21 |  |
|  | 168 | 120 | 20200 | 233 |  |  |  |  |  |  |  |  | O=C(O)Cn1nc2c3ccccc3n(CC(=O)O)c2nc1=O |  |
